Data: ChEMBL document CHEMBL1123419, “Synthesis and antiviral activity of sulfonamidobenzophenone oximes and sulfonamidobenzamides” (1986)
Converted amounts (≈) assume the structure as drawn.

Assays:
CV-1 [1] = test: Chemotherapeutic index in CV-1 cells (chemotherapeutic index=50% cytotoxic dose/50% effective dose).; format: functional, Cercopithecidae
Procedure, shortened: (§1)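 Index = 50% cytotoxic dose / 50% plaque-inhibition dose. For cytotoxicity, 200 cells/mL in suspension were mixed with 10% FBS MEM carrying serial compound dilutions and incubated 7 days at 37 °C under 5% CO2. Colonies were stained with 1% crystal violet and counted, and the 50% cytotoxic dose was read from the dose-response curve.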

Poliovirus 1 = test: microbe, parasite or virus in culture; format: functional; conditions: Enterovirus C; read-out: ED50 (the source's name)
Enterovirus [2] = test: Antiviral activity against rhinovirus 1A using plaque-inhibition assay; format: functional; conditions: read-out: ED50 (the source's name)
Procedure, shortened: (§2)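 Plaque reduction: confluent monolayers were infected with 100-200 PFU. Hela (Ohio) cells were used for rhinoviruses 10 and 1A and coxsackieviruses B4 and A9, CV-1 for poliovirus type 1 Mahoney, and LLC-MK2 for enterovirus 70. Cells were overlaid with 2.0% agar in MEM plus 4% FBS containing serial compound concentrations. Incubation was 37 °C for polio/coxsackie and 33 °C for rhino/enterovirus, with a neutral red (0.004%) second overlay. ED50 was taken from the dose-response curve.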

HeLa [3] = test: Antiviral activity was measured against Hela cells injected with rhinovirus 26; format: functional, Homo sapiens
Procedure, shortened: (§3)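 Rhinovirus spectrum in Hela cells: infected cultures were kept 3 days at 33 °C, stained with crystal violet and examined microscopically for cytopathic effect. The end point was 50% inhibition.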

HeLa [4] = test: Antiviral activity was measured against Hela cells injected with coxsackie virus type A9; format: functional, Homo sapiens; procedure, shortened: as §2
CV-1 [5] = test: Compound was evaluated for its failure of virucidal activity in poliovirus infected CV-1 cells at 50 ug/mL. virus titer 7.4*10e7 PFU/mL; format: functional, Cercopithecidae
HeLa [6] = test: Antiviral activity was measured against Hela cells injected with coxsackie virus type B4; format: functional, Homo sapiens; procedure, shortened: as §2
CV-1 [7] = test: Compound was evaluated for its failure of virucidal activity in poliovirus infected CV-1 cells at 0.5 ug/mL. virus titer 6.6*10e7 PFU/mL; format: functional, Cercopithecidae
HeLa [8] = test: Antiviral activity was measured against Hela cells injected with rhinovirus 19; format: functional, Homo sapiens; procedure, shortened: as §3
CV-1 [9] = test: Compound was evaluated for its failure of virucidal activity in poliovirus infected CV-1 cells at 5 ug/mL. virus titer 7.1*10e7 PFU/mL; format: functional, Cercopithecidae
HeLa [10] = test: Antiviral activity was measured against Hela cells injected with rhinovirus 1A; format: functional, Homo sapiens; procedure, shortened: as §3
HeLa [11] = test: Antiviral activity was measured against Hela cells injected with rhinovirus 10; format: functional, Homo sapiens; procedure, shortened: as §3
CV-1 [12] = test: Effect on time of addiction in poliovirus infected CV-1 cells treated with 1 ug/mL of compound at 3 h. virus titer 1.6*10e9; format: functional, Cercopithecidae
CV-1 [13] = test: Effect on time of addiction in poliovirus infected CV-1 cells treated with 1 ug/mL of compound at 1 h. virus titer 3.6*10e8; format: functional, Cercopithecidae
CV-1 [14] = test: Effect on time of addiction in poliovirus infected CV-1 cells treated with 1 ug/mL of compound at 5 h. virus titer 4.3*10e9; format: functional, Cercopithecidae
CV-1 [15] = test: Effect on time of addiction in poliovirus infected CV-1 cells treated with 1 ug/mL of compound at 2 h. virus titer 5.0*10e8; format: functional, Cercopithecidae
CV-1 [16] = test: Effect on time of addiction in poliovirus infected CV-1 cells treated with 1 ug/mL of compound at 0 h. virus titer 4.8*10e8; format: functional, Cercopithecidae
CV-1 [17] = test: Effect on time of addiction in poliovirus infected CV-1 cells treated with 1 ug/mL of compound at 4 h. virus titer 3.1*10e9; format: functional, Cercopithecidae
CV-1 [18] = test: Compound was evaluated for its failure of virucidal activity in poliovirus infected CV-1 cells at 5 ug/mL. virus titer 7.6*10e7 PFU/mL; format: functional, Cercopithecidae
LLC-MK2 = test: Antiviral activity was measured against LLC-MK2 cells injected with enterovirus 70; format: functional, Cercopithecidae; procedure, shortened: as §2
CV-1 [19] = test: Compound was evaluated for its failure of virucidal activity in poliovirus infected CV-1 cells at 0.5 ug/mL. virus titer 6.4*10e7 PFU/mL; format: functional, Cercopithecidae
Enterovirus [20] = test: Antiviral activity against rhinovirus 10 using plaque-inhibition assay; format: functional; conditions: read-out: ED50 (the source's name); procedure, shortened: as §2
CV-1 [21] = test: Compound was evaluated for chemotherapeutic index in CV-1 cells (chemotherapeutic index=50% cytotoxic dose/50% effective dose); format: functional, Cercopithecidae; procedure, shortened: as §1

Compound `CC(C)c1ccc(NC(=O)c2ccc(NS(=O)(=O)N(C)C)cc2)cc1` has a Chemotherapeutic index (CV-1 [1]) of 10, an EC50 (Poliovirus 1) of 0.21 µg/mL (≈ 0.581 µM) and an EC50 (Enterovirus [2]) of 0.1 µg/mL (≈ 0.277 µM).
For `CN(C)S(=O)(=O)Nc1ccc(C(=O)Nc2ccc(Cl)cc2)cc1`, the Chemotherapeutic index (CV-1 [1]) was 220, the EC50 (Poliovirus 1) was 0.5 µg/mL (≈ 1.41 µM) and the EC50 (Enterovirus [2]) was 0.32 µg/mL (≈ 0.904 µM).
For `CN(C)S(=O)(=O)Nc1ccc(C(=O)Nc2ccc(C(F)(F)F)cc2)cc1`, the Chemotherapeutic index (CV-1 [1]) was 19, the EC50 (Poliovirus 1) was 0.18 µg/mL (≈ 0.465 µM) and the EC50 (Enterovirus [2]) was 0.17 µg/mL (≈ 0.439 µM).
In the case of `CCCCCc1ccc(NC(=O)c2ccc(NS(=O)(=O)N(C)C)cc2)cc1`, the Chemotherapeutic index (CV-1 [1]) was 4, the EC50 (Poliovirus 1) was 0.32 µg/mL (≈ 0.822 µM) and the EC50 (Enterovirus [2]) was 0.51 µg/mL (≈ 1.31 µM).
`CCCCCCc1ccc(NC(=O)c2ccc(NS(=O)(=O)N(C)C)cc2)cc1` gave a Chemotherapeutic index (CV-1 [1]) of 11, an EC50 (Poliovirus 1) of 0.16 µg/mL (≈ 0.396 µM) and an EC50 (Enterovirus [2]) of 0.24 µg/mL (≈ 0.595 µM).
`CCCc1ccc(NC(=O)c2ccc(NS(=O)(=O)N(C)C)cc2)cc1` showed a Chemotherapeutic index (CV-1 [1]) of 6, an EC50 (Poliovirus 1) of 0.16 µg/mL (≈ 0.443 µM) and an EC50 (Enterovirus [2]) of 0.15 µg/mL (≈ 0.415 µM).
`CN(C)S(=O)(=O)Nc1ccc(C(=O)Nc2ccc(Br)cc2)cc1` was tested, and the ED50 (HeLa [3]) was 0.68 µg/mL (≈ 1.71 µM), the ED50 (HeLa [4]) was 5.2 µg/mL (≈ 13.1 µM) and the Inhibition (CV-1 [5]) was 0%. It also gave a Chemotherapeutic index (CV-1 [1]) of 600, an EC50 (Poliovirus 1) of 0.3 µg/mL (≈ 0.753 µM) and an ED50 (HeLa [6]) of 4 µg/mL (≈ 10 µM). The Inhibition (CV-1 [7]) was 12%, the EC50 (Enterovirus [2]) was 0.26 µg/mL (≈ 0.653 µM) and the ED50 (HeLa [8]) was 0.6 µg/mL (≈ 1.51 µM). It also gave an Inhibition (CV-1 [9]) of 0%, an ED50 (HeLa [10]) of 0.68 µg/mL (≈ 1.71 µM) and an ED50 (HeLa [11]) of 0.42 µg/mL (≈ 1.05 µM).
With `CN(C)S(=O)(=O)Nc1ccc(C(=O)NCCCCc2ccccc2)cc1` the ED50 (HeLa [3]) was 0.13 µg/mL (≈ 0.346 µM), the Inhibition (CV-1 [12]) was 61% and the ED50 (HeLa [4]) was 0.4 µg/mL (≈ 1.07 µM). The Inhibition (CV-1 [13]) was 91.2%, the Inhibition (CV-1 [14]) was 0% and the Inhibition (CV-1 [15]) was 87.8%. The Inhibition (CV-1 [5]) was 0%, the Chemotherapeutic index (CV-1 [1]) was 18 and the EC50 (Poliovirus 1) was 0.09 µg/mL (≈ 0.24 µM). The Inhibition (CV-1 [16]) was 88.3%, the Inhibition (CV-1 [17]) was 24.4% and the ED50 (HeLa [6]) was 0.42 µg/mL (≈ 1.12 µM). For the same compound, the Inhibition (CV-1 [18]) was 3%, the EC50 (Enterovirus [2]) was 0.13 µg/mL (≈ 0.346 µM) and the ED50 (LLC-MK2) was 0.7 µg/mL (≈ 1.86 µM). It also gave an Inhibition (CV-1 [19]) of 10%, an ED50 (HeLa [8]) of 0.12 µg/mL (≈ 0.32 µM) and an ED50 (HeLa [10]) of 0.12 µg/mL (≈ 0.32 µM). For the same compound, the ED50 (HeLa [11]) was 0.09 µg/mL (≈ 0.24 µM).
In the case of `COc1ccc(/C(=N\O)c2cccc(NS(=O)(=O)N(C)C)c2)cc1`, the Chemotherapeutic index (CV-1 [1]) was 56, the EC50 (Poliovirus 1) was 0.26 µg/mL (≈ 0.744 µM) and the EC50 (Enterovirus [20]) was 0.29 µg/mL (≈ 0.83 µM). For the same compound, the ED50 (HeLa [6]) was 0.64 µg/mL (≈ 1.83 µM), the ED50 (LLC-MK2) was 0.75 µg/mL (≈ 2.15 µM) and the ED50 (HeLa [8]) was 0.44 µg/mL (≈ 1.26 µM). It also gave an ED50 (HeLa [10]) of 0.29 µg/mL (≈ 0.83 µM) and an ED50 (HeLa [11]) of 0.26 µg/mL (≈ 0.744 µM).
In the case of `CN(C)S(=O)(=O)Nc1cccc(/C(=N/O)c2cccc(N)c2)c1`, the EC50 (Poliovirus 1) was 0.7 µg/mL (≈ 2.09 µM) and the Chemotherapeutic index (CV-1 [21]) was 66.
`CC(C)Cc1ccc(NC(=O)c2ccc(NS(=O)(=O)N(C)C)cc2)cc1` was tested, and the Chemotherapeutic index (CV-1 [1]) was 7, the EC50 (Poliovirus 1) was 0.16 µg/mL (≈ 0.426 µM) and the EC50 (Enterovirus [2]) was 0.13 µg/mL (≈ 0.346 µM).
